Legend:
[1] = Total plasma clearance in Sprague-Dawley rat at 5 mg/kg, iv by LC-MS/MS analysis; format: ADME, organism-based; set-up: dose 5 mg/kg, route intravenous
Procedure, shortened: (§1)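 Male Sprague-Dawley rats (200–220 g), five per group, fasted from the evening before dosing until 2 h post-dose. Single i.v. dose of 5 mg/kg in cremophor:ethanol (1:1) diluted with sterile 0.154 M NaCl, given at 10 ml/kg. Plasma sampled 5–1440 min. Plasma kept at -20 °C and assayed by LC-MS-MS after liquid–liquid extraction. Parameters from mean plasma concentrations by non-compartmental analysis.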

[2] = Apparent volume of distribution in Sprague-Dawley rat at 5 mg/kg, iv by LC-MS/MS analysis; format: ADME, organism-based; set-up: dose 5 mg/kg, route intravenous; settings: in vivo, read-out: Vz; procedure, shortened: as §1
[3] = Cytotoxicity against human KB-0528 cells after 72 hrs by SRB assay; format: functional, cell-based; settings: KB-0528, 72 h
Procedure, shortened: (§2)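 Cells grown in RPMI 1640 with 10% FBS at 37 °C under 5% CO2 and seeded at 0.4–1.0 × 10^4 cells/well. Compounds added after 24 h from DMSO stock, at least five concentrations, final DMSO ≤0.1%. Exposure 72 h. Growth read by SRB staining at OD 520 nm. Three experiments, each in quadruplicate. IC50 taken from survival (%) versus concentration curves.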

[4] = Cytotoxicity against human HL60-0607-2 cells after 72 hrs by SRB assay; format: functional, cell-based; procedure, shortened: as §2
[5] = Cytotoxicity against multidrug-resistant human KBR-0530 cells after 72 hrs by SRB assay; format: functional, cell-based; settings: KBR-0530, 72 h; procedure, shortened: as §2
[6] = Cytotoxicity against multidrug-resistant human KBR-0602 cells after 72 hrs by SRB assay; format: functional, cell-based; settings: KBR-0602, 72 h; procedure, shortened: as §2
[7] = Cytotoxicity against multidrug-resistant human HL60OR-0604-2 cells after 72 hrs by SRB assay; format: functional, cell-based; procedure, shortened: as §2
[8] = AUC (0 to t) in Sprague-Dawley rat at 5 mg/kg, iv by LC-MS/MS analysis; format: ADME, organism-based; set-up: dose 5 mg/kg, route intravenous; settings: plasma; procedure, shortened: as §1
[9] = AUC (0 to infinity) in Sprague-Dawley rat at 5 mg/kg, iv by LC-MS/MS analysis; format: ADME, organism-based; set-up: time infinity, dose 5 mg/kg, route intravenous; settings: plasma; procedure, shortened: as §1
[10] = Mean residence time in Sprague-Dawley rat at 5 mg/kg, iv by LC-MS/MS analysis; format: ADME, organism-based; set-up: dose 5 mg/kg, route intravenous; settings: in vivo; procedure, shortened: as §1
[11] = Half life in Sprague-Dawley rat plasma at 5 mg/kg, iv by LC-MS/MS analysis; format: ADME, organism-based; set-up: dose 5 mg/kg, route intravenous; procedure, shortened: as §1
[12] = Intrinsic clearance in human liver microsomes; format: ADME, Microsome
Procedure, shortened: (§3)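 Test compound at 5 µmol/L with pooled human liver microsomes (0.5 mg/mL) and 1 mM NADPH in 0.1 M potassium phosphate buffer, pH 7.4, at 37 °C. Reactions stopped with acetonitrile at 0, 5, 10, 15, 30 and 60 min. Samples extracted with n-hexane:dichloromethane:isopropanol and spun to remove protein. Remaining parent measured by HPLC-MS (ESI positive).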

Liver microsomes [13] = test: (§4) Metabolic stability in human liver microsomes assessed as unchanged remaining compound after 60 mins; format: ADME, Microsome; settings: microsomes, 1 h; procedure, shortened: as §3
Liver microsomes [14] = test: (§5) Half life in human liver microsomes; format: ADME, Microsome; settings: microsomes; procedure, shortened: as §3
[15] = Ratio of compound IC50 to docetaxel IC50 for human HL60-0607-2 cells; format: functional
[16] = Ratio of compound IC50 to docetaxel IC50 for human HL60OR-0604-2 cells; format: functional
[17] = as §4; format: ADME, Microsome; settings: liver microsomes, read-out: Stability; procedure, shortened: as §3
[18] = as §5; format: ADME, Microsome; settings: liver microsomes; procedure, shortened: as §3

SMILES | clearance [1] [mL/min/kg] | Vd [2] [L/kg] | IC50 [3] [nM] | IC50 [4] [nM] | IC50 [5] [nM] | IC50 [6] [nM] | IC50 [7] [nM] | AUC(0-t) [8] [ng·h/mL] | AUC(0-inf) [9] [ng·h/mL] | MRT [10] [h] | half-life [11] [h] | CLint scaled [12] [mL/min/kg] | Stability (Liver microsomes [13]) [%] | t1/2 (Liver microsomes [14]) [h] | Ratio IC50 [15] | Ratio IC50 [16] | remaining at 1 h [17] [%] | half-life [18] [h]
CC(=O)O[C@@]12CO[C@@H]1C[C@H](O)[C@@]1(C)C(=O)[C@H](O)C3=C(C)[C@@H](OC(=O)[C@H](O)[C@@H](NC(=O)OC(C)(C)C(F)(F)F)c4ccccc4)C[C@@](O)([C@@H](OC(=O)c4ccccc4)[C@H]21)C3(C)C | 21 | 18.1 | 0.0834 | 0.263 | 0.694 | 0.626 | 0.41 | 3860 | 3960 | 2.32 | 9.91 | – | – | – | – | – | – | –
CC(=O)O[C@@]12CO[C@@H]1C[C@H](O)[C@@]1(C)C(=O)[C@H](O)C3=C(C)[C@@H](OC(=O)[C@H](O)[C@@H](NC(=O)OC(C)(C)CF)c4ccccc4)C[C@@](O)([C@@H](OC(=O)c4ccccc4)[C@H]21)C3(C)C | 84.8 | 89.7 | 0.506 | 0.156 | 0.0322 | 0.792 | 0.958 | 914 | 994 | 5.62 | 12.2 | – | – | – | – | – | – | –
CC(=O)O[C@@]12CO[C@@H]1C[C@H](O)[C@@]1(C)C(=O)[C@H](O)C3=C(C)[C@@H](OC(=O)[C@H](O)[C@@H](NC(=O)OC(C)(C)C(F)F)c4ccccc4)C[C@@](O)([C@@H](OC(=O)c4ccccc4)[C@H]21)C3(C)C | 29.8 | 20.2 | 0.282 | 0.176 | 0.332 | 0.369 | 0.554 | 2860 | 2930 | 2.76 | 7.69 | – | – | – | – | – | – | –
CC(=O)O[C@@]12CO[C@@H]1C[C@H](O)[C@@]1(C)C(=O)[C@H](O)C3=C(C)[C@@H](OC(=O)[C@H](O)[C@@H](NC(=O)OC(C)(C)C)c4ccccc4)C[C@@](O)([C@@H](OC(=O)c4ccccc4)[C@H]21)C3(C)C.O.O.O [DOCETAXEL] | 125 | 78.8 | 0.454 | 0.0115 | 0.132 | 0.234 | 0.114 | 646 | 667 | 3.34 | 7.37 | – | – | – | – | – | – | –
CC(=O)O[C@@]12CO[C@@H]1C[C@H](O)[C@@]1(C)C(=O)[C@H](O)C3=C(C)[C@@H](OC(=O)[C@H](O)[C@@H](NC(=O)OC(C)(C)CF)c4ccc(F)cc4)C[C@@](O)([C@@H](OC(=O)c4ccccc4)[C@H]21)C3(C)C | 50.3 | 22 | 0.915 | 0.14 | 0.232 | 0.195 | 0.51 | 1640 | 1660 | 2.13 | 5.06 | 8.62 | 53.8 | 2.407 | – | – | – | –
CC(=O)O[C@@]12CO[C@@H]1C[C@H](O)[C@@]1(C)C(=O)[C@H](O)C3=C(C)[C@@H](OC(=O)[C@H](O)[C@@H](NC(=O)OC(C)(C)C(F)F)c4ccccc4)C[C@@](O)([C@@H](OC(=O)c4cccc(F)c4)[C@H]21)C3(C)C | 42.5 | 36.2 | – | 0.183 | 0.161 | 0.182 | 0.584 | 1930 | 1990 | 2.4 | 10.2 | – | – | – | – | – | – | –
CC(=O)O[C@@]12CO[C@@H]1C[C@H](O)[C@@]1(C)C(=O)[C@H](O)C3=C(C)[C@@H](OC(=O)[C@H](O)[C@@H](NC(=O)OC(C)(C)C(F)(F)F)c4ccccc4)C[C@@](O)([C@@H](OC(=O)c4cccc(F)c4)[C@H]21)C3(C)C | 21.3 | 13.7 | 0.21 | 0.0547 | 0.108 | 0.149 | 0.191 | 3870 | 3940 | 2.13 | 7.62 | – | – | – | – | – | – | –
CC(=O)O[C@@]12CO[C@@H]1C[C@H](O)[C@@]1(C)C(=O)[C@H](O)C3=C(C)[C@@H](OC(=O)[C@H](O)[C@@H](NC(=O)OC(C)(C)C(F)(F)F)c4ccc(F)cc4)C[C@@](O)([C@@H](OC(=O)c4ccccc4)[C@H]21)C3(C)C | 21.3 | 15.8 | 0.0259 | 0.000358 | 0.332 | 0.432 | 0.0155 | 3870 | 3980 | 2.78 | 8.5 | 0.36 | – | – | 20 | 10 | 88.5 | 57.8
CC(=O)O[C@@]12CO[C@@H]1C[C@H](O)[C@@]1(C)C(=O)[C@H](O)C3=C(C)[C@@H](OC(=O)[C@H](O)[C@@H](NC(=O)OC(C)(C)CF)c4ccccc4)C[C@@](O)([C@@H](OC(=O)c4cccc(F)c4)[C@H]21)C3(C)C | 37.7 | 22.7 | 0.248 | 0.00111 | 0.0669 | 0.205 | 2.97 | 2190 | 2240 | 2.3 | 6.8 | – | – | – | – | – | – | –
CC(=O)O[C@@]12CO[C@@H]1C[C@H](O)[C@@]1(C)C(=O)[C@H](O)C3=C(C)[C@@H](OC(=O)[C@H](O)[C@@H](NC(=O)OC(C)(C)C(F)F)c4ccc(F)cc4)C[C@@](O)([C@@H](OC(=O)c4ccccc4)[C@H]21)C3(C)C | 25.2 | 27.4 | 0.397 | 0.0168 | 0.321 | 0.885 | 2.08 | 3150 | 3360 | 4.28 | 13.4 | 3.41 | 72.4 | 6.08 | – | – | – | –

Source: ChEMBL document CHEMBL1770120 (Eur J Med Chem, 2011)
